Source: ChEMBL document CHEMBL3286129, “Optimization of peptidomimetic boronates bearing a P3 bicyclic scaffold as proteasome inhibitors” (Eur J Med Chem, 2014)

How the values were obtained:
[1] = Cytotoxicity against human melanoma cells assessed as cell growth at 10 uM relative to control; type: functional; conditions: read-out: Activity
How it was run: (§1)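 Single-concentration screen against a panel of human cancer cell lines. Each value is the mean percent growth across the cell lines of that tumour subpanel.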

TK-10 = assay: Growth inhibition of human TK10 cells; type: functional
[2] = target: T1, Proteasome Macropain subunit MB1 (Homo sapiens) (UniProt P28074); assay: Inhibition of chymotrypsin-like activity of 20S proteasome in human erythrocytes using Suc-Leu-Leu-Val-Tyr-AMC as substrate at 20 uM by fluorescence assay relative to control
T1 sequence (whole entry): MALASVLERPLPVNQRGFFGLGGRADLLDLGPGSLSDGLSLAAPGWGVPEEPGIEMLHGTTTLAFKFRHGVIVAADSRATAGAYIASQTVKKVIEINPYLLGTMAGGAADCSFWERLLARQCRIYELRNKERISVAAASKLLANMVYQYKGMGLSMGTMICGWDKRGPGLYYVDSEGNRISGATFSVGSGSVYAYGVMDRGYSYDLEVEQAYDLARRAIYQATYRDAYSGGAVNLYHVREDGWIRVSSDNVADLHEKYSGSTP
How it was run: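 Single inhibitor concentration, equivalent DMSO as negative control. AMC fluorescence read at ex 380/em 460 nm; percent inhibition of ChT-L activity.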

[3] = Growth inhibition of human Hs 578T cells; type: functional
[4] = Growth inhibition of human UACC62 cells; type: functional; conditions: UACC-62
[5] = Growth inhibition of human UO31 cells; type: functional; conditions: UO-31
SN12C = assay: Growth inhibition of human SN12C cells; type: functional
[6] = Growth inhibition of human BT549 cells; type: functional
MDA-MB-231 = assay: Growth inhibition of human MDA-MB-231 cells; type: functional
[7] = Growth inhibition of human NCI-ADR-RES cells; type: functional
[8] = target: T2, Proteasome Macropain subunit MB1 (Homo sapiens, UniProt P28074); assay: Inhibition of chymotrypsin-like activity of 20S proteasome in human erythrocytes using Suc-Leu-Leu-Val-Tyr-AMC as substrate by fluorescence assay; conditions: read-out: Ki
T2 sequence (P28074 whole entry): T1 sequence (whole entry)

A498 = assay: Growth inhibition of human A498 cells; type: functional
SK-MEL-28 = assay: Growth inhibition of human SK-MEL-28 cells; type: functional
NCI-H226 = assay: Growth inhibition of human NCI-H226 cells; type: functional
MDA-MB-468 = assay: Growth inhibition of human MDA-MB-468 cells; type: functional
SNB-19 = assay: Growth inhibition of human SNB19 cells; type: functional
NCI-H322M = assay: Growth inhibition of human NCI-H322M cells; type: functional
A549 = assay: Growth inhibition of human A549/ATCC cells; type: functional
[9] = Growth inhibition of human HCC2998 cells; type: functional; conditions: HCC 2998
[10] = Growth inhibition of human OVCAR5 cells; type: functional; conditions: OVCAR-5
[11] = Cytotoxicity against human CNSC cells assessed as cell growth at 10 uM relative to control; type: functional; conditions: read-out: Activity; how it was run: as §1
SR = assay: Growth inhibition of human SR cells; type: functional
[12] = Growth inhibition of human HOP92 cells; type: functional
CAKI-1 = assay: Growth inhibition of human CAKI-1 cells; type: functional
SW-620 = assay: Growth inhibition of human SW620 cells; type: functional
[13] = Growth inhibition of human HCT15 cells; type: functional
IGROV-1 = assay: Growth inhibition of human IGROV1 cells; type: functional
MDA-MB-435 = assay: Growth inhibition of human MDA-MB-435 cells; type: functional
HCT-116 = assay: Growth inhibition of human HCT116 cells; type: functional
SNB-75 = assay: Growth inhibition of human SNB75 cells; type: functional
DU-145 = assay: Growth inhibition of human DU145 cells; type: functional
[14] = read-out: LC50 (the source's name)

CC(C)C[C@H](NC(=O)CCn1ccc2ccc(Br)cc2c1=O)B(O)O
growth at 10 µM [1]: -19.2% | GI50 (TK-10): 0.37 µM | LC50 (TK-10): > 100 µM | TGI (TK-10): 15.6 µM | inhibition [2]: > 40% | GI50 [3]: 0.43 µM | TGI [3]: 6.2 µM | CC50 [3, 14]: > 100 µM | GI50 [4]: 0.46 µM | LC50 (concentration killing 50% of cells) [4]: 28.5 µM | TGI [4]: 2.44 µM | GI50 [5]: 0.98 µM | LC50 [5]: > 100 µM | TGI [5]: 15.4 µM | GI50 (SN12C): 1.5 µM | TGI (SN12C): 11.5 µM | CC50 (SN12C; [14]): > 100 µM | GI50 ([6]; BT-549): 0.36 µM | TGI ([6]; BT-549): 4.32 µM | CC50 ([6]; BT-549, read-out: LC50 (the source's name)): > 100 µM | GI50 (MDA-MB-231): 1.2 µM | TGI (MDA-MB-231): 12.2 µM | CC50 (MDA-MB-231; [14]): > 100 µM | GI50 [7]: 17.4 µM | LC50 [7]: > 100 µM | TGI [7]: > 100 µM | Ki [8]: 0.06 µM | GI50 (A498): 0.13 µM | LC50 (A498): > 100 µM | TGI (A498): 0.74 µM | GI50 (SK-MEL-28): 0.52 µM | TGI (SK-MEL-28): 29.7 µM | CC50 (SK-MEL-28; [14]): > 100 µM | GI50 (NCI-H226): 0.19 µM | TGI (NCI-H226): 0.42 µM | CC50 (NCI-H226; [14]): 0.95 µM | GI50 (MDA-MB-468): 0.26 µM | TGI (MDA-MB-468): 0.74 µM | CC50 (MDA-MB-468; [14]): > 100 µM | GI50 (SNB-19): 0.96 µM | TGI (SNB-19): > 100 µM | CC50 (SNB-19; [14]): > 100 µM | GI50 (NCI-H322M): > 100 µM | TGI (NCI-H322M): > 100 µM | CC50 (NCI-H322M; [14]): > 100 µM | GI50 (A549): 2.39 µM | TGI (A549): > 100 µM | CC50 (A549; [14]): > 100 µM | GI50 [9]: 1.14 µM | LC50 [9]: 8.42 µM | TGI [9]: 3.09 µM | GI50 [10]: 3.15 µM | LC50 [10]: > 100 µM | TGI [10]: 97.3 µM | growth at 10 µM [11]: 6.51% | GI50 (SR): 0.26 µM | TGI (SR): 11.6 µM | CC50 (SR; [14]): > 100 µM | GI50 ([12]; HOP-92): 1.34 µM | TGI ([12]; HOP-92): 5.61 µM | CC50 ([12]; HOP-92, read-out: LC50 (the source's name)): > 100 µM | GI50 (CAKI-1): 0.47 µM | TGI (CAKI-1): 10 µM | CC50 (CAKI-1; [14]): > 100 µM | GI50 (SW-620): 0.38 µM | LC50 (SW-620): > 100 µM | TGI (SW-620): > 100 µM | GI50 ([13]; HCT-15): 1.61 µM | TGI ([13]; HCT-15): 22.1 µM | CC50 ([13]; HCT-15, read-out: LC50 (the source's name)): > 100 µM | GI50 (IGROV-1): 5.1 µM | LC50 (IGROV-1): > 100 µM | TGI (IGROV-1): > 100 µM | GI50 (MDA-MB-435): 0.18 µM | TGI (MDA-MB-435): 0.37 µM | CC50 (MDA-MB-435; [14]): 0.78 µM | GI50 (HCT-116): 0.34 µM | LC50 (HCT-116): > 100 µM | TGI (HCT-116): 2.55 µM | GI50 (SNB-75): 0.46 µM | LC50 (SNB-75): > 100 µM | TGI (SNB-75): 3.82 µM | GI50 (DU-145): 0.71 µM | TGI (DU-145): > 100 µM | CC50 (DU-145; [14]): > 100 µM
